# Measurements as given in ChEMBL document CHEMBL2311307, “Polymethoxyflavones as agents that prevent formation of cataract: nobiletin congeners show potent growth inhibitory effects in human lens epithelial cells” (Bioorg Med Chem Lett, 2013).
# Active and inactive are the calls of the source. The rule behind the calls is not given here.
# Legend:
# [1] = Growth inhibition of human SRA 01/04 cells at 32 uM after 4 days by Alamar blue assay; format: functional; conditions: 96 h, read-out: GI
# In short: (§1)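 SRA01/04 human lens epithelial cells grown in DMEM with 20% heat-inactivated FBS plus penicillin/streptomycin/neomycin, 37 °C, 5% CO₂. Seeded at 3 × 10³ cells/well and treated in DMEM with varied flavonoid concentrations for up to 4 days. Alamar Blue added for the final 2 h, fluorescence read at ex 530/em 590 nm. Inhibition taken from the day 4 minus day 0 fluorescence change, treated versus control. n = 4, mean ± SD.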
# [2] = […] human SRA 01/04 cells assessed as inhibition of PMA-induced proMMP9 expression after 24 hrs by gelatin zymographic analysis; format: functional, cell-based
# Homo sapiens [3] = species on record: Homo sapiens; test: Growth inhibition of human SRA 01/04 cells after 4 days by Alamar blue assay; format: functional; in short: as §1
# Homo sapiens [4] = species on record: Homo sapiens; test: Growth inhibition of human SRA 01/04 cells assessed as reduction in PCNA expression at 64 uM after 4 days by Western blot analysis; format: functional
# In short: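 SRA01/04 cells plated at 2 × 10⁵ cells/dish, then harvested and lysed in RIPA buffer (pH 7.5 Tris–HCl, with orthovanadate, PMSF and protease inhibitors). 7 µg protein run on 12.5% SDS-PAGE and transferred to PVDF. Probed overnight at 4 °C with mouse anti-PCNA or anti-β-actin, then alkaline phosphatase secondary for 1 h at room temperature. Bands developed with BCIP/NBT.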
# [5] = Growth inhibition of human SRA 01/04 cells at 64 uM after 4 days by Alamar blue assay; format: functional; conditions: 96 h, read-out: GI; in short: as §1
SMILES,inhibition of growth at 32 µM [1],also measured
COc1c(OC)c(O)c2c(=O)cc(-c3ccc(O)cc3)oc2c1OC [XANTHOMICROL],42.3%,–
COc1cc(OC)cc(-c2cc(=O)c3c(OC)c(OC)c(OC)c(OC)c3o2)c1,59.9%,–
COc1c(OC)c(OC)c2c(=O)cc(-c3ccc(O)c(O)c3)oc2c1OC,26.5%,–
COc1c(OC)c(OC)c2c(=O)cc(-c3cc(O)cc(O)c3)oc2c1OC,11.5%,–
COc1ccccc1-c1cc(=O)c2c(OC)c(OC)c(OC)c(OC)c2o1,23.3%,–
COc1c(OC)c(OC)c2c(=O)cc(-c3c(O)cccc3O)oc2c1OC,5.1%,IC50 [2]: 55 µM
COc1ccc(-c2cc(=O)c3c(O)c(OC)c(OC)c(OC)c3o2)cc1OC [5-DEMETHYLNOBILETIN],17.2%,–
COc1ccc(-c2cc(=O)c3c(OC)c(OC)c(OC)c(OC)c3o2)cc1OC [NOBILETIN],47.4%,growth inhibition (GI) (Homo sapiens [3]): Dose-dependent effect; growth inhibition (GI) (Homo sapiens [4]): Active; inhibition of growth at 64 µM [5]: 80%
COc1cc(-c2cc(=O)c3c(O)c(OC)c(OC)c(OC)c3o2)ccc1O,64.1%,–
COc1cccc(-c2cc(=O)c3c(OC)c(OC)c(OC)c(OC)c3o2)c1,42%,–
COc1c(OC)c(OC)c2c(=O)cc(-c3cccc(O)c3)oc2c1OC,18.3%,–
COc1c(OC)c(OC)c2c(=O)cc(-c3ccccc3O)oc2c1OC,4.2%,–
COc1cc(-c2cc(=O)c3c(OC)c(OC)c(OC)c(OC)c3o2)ccc1O,30.7%,–
COc1c(OC)c(OC)c2c(=O)cc(-c3ccc(O)cc3)oc2c1OC,32%,–
COc1c(OC)c(O)c2c(=O)cc(-c3ccccc3O)oc2c1OC,30.7%,IC50 [2]: > 64 µM
COc1cccc(OC)c1-c1cc(=O)c2c(OC)c(OC)c(OC)c(OC)c2o1,75.9%,IC50 [2]: > 64 µM
COc1ccc(-c2cc(=O)c3c(OC)c(OC)c(OC)c(OC)c3o2)cc1 [TANGERETIN],75.9%,–
